Screening results: PubChem, Sanford-Burnham Center for Chemical Genomics
Only some compounds are listed: those with a hit (about 2.4% of all), similar ones and a draw of the others.
NadD inh: blocks S. aureus nicotinate mononucleotide adenylyltransferase. purified NadD enzyme, colorimetric absorbance read-out. inhibition, % at 20 µM. AID 602399. 0.78% of 360,000 active; in the data active = inhibition above about 26%
STEP block: STEP (human) phosphatase inhibition | recombinant STEP, OMFP fluorogenic substrate, fluorescence | inhibition, % at 20 µM | 0.25% of 360,000 active | AID 588621;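 active = inhibition at 20 µM, scaled per plate between control wells, above about 37%, limit read from the data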;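 also: 0% = DMSO with enzyme and substrate and 100% = substrate only without enzyme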
Target sequence (P54829 whole entry, looked up): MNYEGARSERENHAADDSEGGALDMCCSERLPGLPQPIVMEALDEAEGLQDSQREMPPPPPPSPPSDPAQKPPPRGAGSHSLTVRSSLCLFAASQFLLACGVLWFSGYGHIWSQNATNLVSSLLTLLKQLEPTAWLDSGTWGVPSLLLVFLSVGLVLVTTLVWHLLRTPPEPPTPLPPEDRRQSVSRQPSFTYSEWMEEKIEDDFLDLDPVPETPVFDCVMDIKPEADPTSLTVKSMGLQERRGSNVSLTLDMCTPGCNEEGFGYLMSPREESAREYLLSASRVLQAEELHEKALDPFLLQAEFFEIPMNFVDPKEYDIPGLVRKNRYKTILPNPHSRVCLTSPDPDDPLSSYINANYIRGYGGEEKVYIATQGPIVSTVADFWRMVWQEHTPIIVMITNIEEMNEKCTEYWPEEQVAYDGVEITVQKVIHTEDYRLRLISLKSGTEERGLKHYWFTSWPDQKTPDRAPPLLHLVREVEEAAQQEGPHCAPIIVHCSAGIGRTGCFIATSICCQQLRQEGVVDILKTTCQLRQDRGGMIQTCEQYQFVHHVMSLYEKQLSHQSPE
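material = STEP tyrosine phosphatase | reagent = fluorogenic phosphatase substrate OMFP at 25 µM final | doses = single compound dose of 20 µM, 1% DMSO final | schedule = 20 min reaction, room temperature, in the dark | measured by = fluorescence, 480/540 nm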
SUMO1 PPI mod: SUMO1-SIM interaction modulation; SUMO1 binding to a labelled peptide, TR-FRET, 1 h; inhibition, % at 20 µM; 0.33% of 360,000 active; in the data active = inhibition above about 37%
Scp1 inh: Scp-1 (human) phosphatase inhibition. 0.88% of 340,000 active. Q9GZU7. AID 493091. Recombinant Scp1, phosphopeptide, malachite green phosphate absorbance. inhibition, % at 20 µM;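 active = inhibition above about 50% at 20 µM, limit read from the data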;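 also: plate controls were DMSO wells with enzyme for no effect and wells lacking enzyme for full effect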
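Material – SCP-1 phosphatase catalytic domain, residues 76-261 · Buffer or medium – Acidic Tris acetate buffer with magnesium and detergent · Also added – Phospho 17-mer peptide substrate · Compound – single 20 µM dose, 1% DMSO · Times – 45 min room-temperature reaction, 5 min colour, 30 min stabiliser · Technique – Phosphate-binding colour reagent, absorbance read at 630 nm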
LMPTP inh: blocks human LMPTP phosphatase; P24666; recombinant LMPTP-A, OMFP fluorogenic substrate, fluorescence intensity; inhibition, % at 20 µM; 0.22% of 360,000 active; AID 651560;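 active = compounds that cut the enzyme signal by at least half of the control window in the single-dose screen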;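 also: plate controls were DMSO wells with enzyme plus substrate for no effect and substrate without enzyme for full effect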
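Assay system: LMPTP-A enzyme. Input: 0.625 nM LMPTP-A final. Probe or stimulus: 400 µM OMFP. Compound dosing: single 20 µM dose. Schedule: 50 min dark incubation at room temperature. Detection: fluorescence intensity of OMFP turnover product. Read-out: percent inhibition versus substrate-only and uninhibited controls. Benchmarks: no-enzyme low control, uninhibited high control.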
DNMT1 inh: inhibitors of human DNMT1; AID 588458; inhibition (reported as % activation of signal), % at 10 µM; DNMT1 molecular beacon, Hinp1I cleavage, fluorescence; 0.83% of 360,000 active; in the data active = inhibition above about 50%
STEP inh conf: STEP (human) phosphatase inhibition, single concentration confirmation. shares compounds with STEP block. recombinant STEP, OMFP fluorogenic substrate, fluorescence. inhibition, % at 20 µM. 32% of 520 active. AID 623866; call rule not given here;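 also: 0% = enzyme with substrate plus DMSO and 100% = substrate without enzyme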
NadD conf: NadD (S. aureus) inhibition, single concentration confirmation. shares compounds with NadD inh. 13% of 2,000 active. AID 624309. purified S. aureus NadD, colorimetric enzyme assay. inhibition, % at 20 µM; in the data active = inhibition mostly above about 42%, no sharp cut-off; inactive = mostly below about 42%
* hit, by the source's call; . = not tested or not shown.

SMILES	NadD inh	STEP block	SUMO1 PPI mod	Scp1 inh	LMPTP inh	DNMT1 inh	NadD conf	others
CN(C)c1ccc2c(c1)N=C(c1ccco1)OP2(=S)N1CCOCC1 (configuration not stated)	3	36*	1	8	5	-7	.	STEP inh conf=12
O=P(Oc1ccc(-c2ccccc2)cc1)(N1CC1)N1CC1	-3	3	7	-3	-1	2	.
Cc1ccccc1-n1c(C)cc(/C=C2/C(=O)NC(=O)N(Cc3ccco3)C2=O)c1C	16	3	1	-3	2	30	.
C=CCn1c(O)c(/C=N/N2CCCCC2c2cccnc2)c(=O)[nH]c1=S (configuration not stated)	-4	42*	-2	-6	-2	-3	.	STEP inh conf=-1
COc1ccccc1NP1(=O)OCC(C)([N+](=O)[O-])CO1 (configuration not stated)	-2	-2	-1	2	-1	1	.
O=C1NC(=O)C(Sc2ccccc2[N+](=O)[O-])C(=O)N1	3	2	-6	-8	1	-7	.
CC1(C(=O)O)CC12c1ccccc1-c1ccccc12 (configuration not stated)	1	-1	5	-3	-2	0	.
C[n+]1c(-c2ccccc2)cc(CCCCc2cc(-c3ccccc3)[n+](C)c(-c3ccccc3)c2)cc1-c1ccccc1	40*	4	-30	47	50*	21	43
O=c1[nH]c2ccccc2n1C1CCN(CCCC(c2ccc(F)cc2)c2ccc(F)cc2)CC1	6	2	-3	-6	21	-13	.
COc1cc(CN2CCNCC2)cc(OC)c1OC	3	-2	7	-2	-4	0	.
C=C1C[C@]2(O)[C@@]3(C)CCC(=O)C(C)(C)C3=C(O)C(=O)[C@@]2(C)[C@@H]2C(=O)O[C@@](C)(C(=O)OC)C(=O)[C@@]12C	4	-1	0	10	0	4	.
c1ccc2cc(C3N4CCCN34)ccc2c1 (configuration not stated)	-4	0	-5	-1	1	1	.
C=CCn1cc(C=C2C(=O)NC(=O)NC2=O)c2ccccc21	2	-9	-19	31	0	7	.
Fc1cccc(C2NCCc3[nH]cnc32)c1 (configuration not stated)	-1	-2	1	-13	-6	-1	.
CC(=O)c1ccc2c(c1)C1C(Cl)C(Sc3ccccc3[N+](=O)[O-])CC1C(c1ccccc1[N+](=O)[O-])N2 (configuration not stated)	68*	4	7	-9	5	-14	25
O=C(NCCO)c1nsnc1NCCCl	-4	1	-2	-3	0	3	.
O=C(NCCCN1CC1)Nc1cccc2ccccc12	34*	-1	-123	17	0	10	11
CC(=O)O[C@]1(C)C(=O)OC/C2=C/CN(C)CCC(OC(=O)[C@@](O)(C(C)O)C[C@H]1C)C2=O (some centres not stated)	-8	0	5	-9	0	-1	.
Cc1cc(N(CCCl)CCCl)ccc1C=NNC(=O)Cc1cc(=O)oc2cc(O)ccc12	73*	-4	0	7	-1	-9	59*
CC(=O)c1ccc2c(c1)C1C(Cl)C(Sc3ccccc3[N+](=O)[O-])CC1C(c1ccccc1)N2 (configuration not stated)	37*	2	9	-2	1	-32	20
CCOc1cc(C2C(C#N)=C(N)Oc3c2c(=O)oc2ccccc32)ccc1OC(=O)c1cccs1 (configuration not stated)	31*	2	15	-8	2	-6	23
N#Cc1ccc2nc(-c3ccc(CN4CCC(n5c(=O)[nH]c6ccccc65)CC4)cc3)c(-c3ccccc3)nc2c1	43*	.	-14	.	36	.	26
Cc1cccc2nc(-c3ccccc3)c(-c3ccc(CN4CCC(n5c(=O)[nH]c6ccccc65)CC4)cc3)nc12	45*	.	-5	.	9	.	26
Cc1cccc(C)c1-n1nnnc1C(c1cccc2ccccc12)N1CCC(n2c(=O)[nH]c3ccccc32)CC1 (configuration not stated)	38*	1	5	.	4	-14	-3
Cc1cccc(C)c1-n1nnnc1C(CCc1ccccc1)N1CCC2(CC1)C(=O)NCN2c1ccccc1 (configuration not stated)	41*	0	5	.	2	2	10
O=C1NCN(c2ccccc2)C12CCN(C(c1cccc3ccccc13)c1nnnn1C1CCCCC1)CC2 (configuration not stated)	30*	2	2	.	4	28	8
Cc1cccc(N2C(=O)NC(=O)/C(=C/c3ccc([N+](=O)[O-])o3)C2=O)c1	.	.	.	45	.	.	.
CCN1C[C@]2(COC(=O)c3ccccc3N)CC[C@H](OC)C34[C@@H]5C[C@H]6[C@H](OC)[C@@H]5[C@](O)(C[C@@H]6OC)[C@@](O)([C@H]13)[C@@H](OC)[C@@H]42	2	-2	4	-8	1	-2	.
